# Test results as given in ChEMBL document CHEMBL1125592, “Calcium channel blocking and positive inotropic activities of ethyl 5-cyano-1,4-dihydro-6-methyl-2-[(phenylsulfonyl)methyl]-4-aryl-3- pyridine-carboxylate and analogues. Synthesis and structure-activity relationships” (J Med Chem, 1991).
# The source made the active and inactive calls. The calls are words filed in the database; no cut-off is given here.
# Assays:
# [1] = species: Rattus norvegicus; assay: Cardiovascular activity in isolated rat heart, concentration producing 25% increase in CF (cardiac flow).; format: functional
# Outline: (§1)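 Isolated Langendorff-perfused rat heart. Coronary flow (CF), LV +dP/dtmax and heart rate recorded during exposure to test agent. Value is the concentration giving a 25% rise in CF or in LV +dP/dtmax, mean ± SE. At least two hearts per compound.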
# [2] = species: Rattus norvegicus; assay: Cardiovascular activity in isolated rat heart, concentration producing 25% increase in LV + dP/dtmax.; format: functional; outline: as §1
# [3] = target: Voltage-gated L-type calcium channel (Rattus norvegicus, UniProt P22002+Q02485+P27732); assay: Affinity to bind dihydropyridine receptor (DHP receptor) by inhibiting the radioligand [3H]nitrendipine; format: protein assay
# Outline: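 [3H]nitrendipine displacement, rat brain cortical membranes. Each compound first screened at 1000 nM; if inhibition exceeded 40%, a four- to seven-point curve with unlabeled compound was run. IC50 generally mean of two experiments, each in triplicate. ">1000 nM" means under 40% inhibition of control binding at 1000 nM.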
# [4] = species: Rattus norvegicus; assay: Compound was tested for the cardiovascular activity in isolated rat heart. Value represents the concentration producing 25% increase in CF (cardiac flow); NA indicates not active; format: functional; outline: as §1
# [5] = species: Rattus norvegicus; assay: Compound was tested for the cardiovascular activity in isolated rat heart. Value represents the concentration producing 25% increase in LV + dP/dtmax; NA indicates not active; format: functional; outline: as §1
# [6] = species: Oryctolagus cuniculus; assay: Vasorelaxant effect at a concentration of 10e-7 M on rabbit aortic rings previously contracted with 50 mM KCl.; format: functional, Aorta; set-up: unit not given here
# Outline: (§2)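 Rabbit aortic rings precontracted with 50 mM KCl or 1.0 μM norepinephrine, then exposed to increasing concentrations of test agent. Relaxation recorded at each concentration.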
# [7] = species: Oryctolagus cuniculus; assay: Vasorelaxant effect at a concentration of 10e-4 M on rabbit aortic rings previously contracted with 50 mM KCl.; format: functional, Aorta; set-up: unit not given here; outline: as §2
# [8] = species: Oryctolagus cuniculus; assay: Vasorelaxant effect at a concentration of 10e-6 M on rabbit aortic rings previously contracted with 50 mM KCl.; format: functional, Aorta; set-up: unit not given here; outline: as §2
# [9] = species: Oryctolagus cuniculus; assay: Vasorelaxant effect at a concentration of 10e-5 M on rabbit aortic rings previously contracted with 1.0 uM Norepinephrine.; format: functional, Aorta; set-up: unit not given here; outline: as §2
# [10] = species: Oryctolagus cuniculus; assay: Vasorelaxant effect at a concentration of 10e-6 M on rabbit aortic rings previously contracted with 1.0 uM Norepinephrine.; format: functional, Aorta; set-up: unit not given here; outline: as §2
# [11] = species: Oryctolagus cuniculus; assay: Vasorelaxant effect at a concentration of 10e-4 M on rabbit aortic rings previously contracted with 1.0 uM Norepinephrine.; format: functional, Aorta; set-up: unit not given here; outline: as §2
# [12] = species: Oryctolagus cuniculus; assay: Vasorelaxant effect at a concentration of 10e-7 M on rabbit aortic rings previously contracted with 1.0 uM Norepinephrine.; format: functional, Aorta; set-up: unit not given here; outline: as §2
# [13] = species: Oryctolagus cuniculus; assay: Vasorelaxant effect at a concentration of 10e-5 M on rabbit aortic rings previously contracted with 50 mM KCl.; format: functional, Aorta; set-up: unit not given here; outline: as §2
IC50 [3] [nM],SMILES,EC25 [1],EC25 [2],also measured
> 1000,CCO/C(O)=C1\C(CS(=O)(=O)c2ccccc2)=NC(C)=C(C#N)C1C1CCCCC1 (stereo unspecified),520 nM,1090 nM,
109,CCO/C(O)=C1\C(CS(=O)(=O)c2ccc(OC)cc2)=NC(C)=C(C#N)C1c1ccccc1C(F)(F)F (stereo unspecified),300 nM,inactive,
1000,CCO/C(O)=C1\C(CS(=O)(=O)c2ccc(N)cc2)=NC(C)=C(C#N)C1c1ccccc1C(F)(F)F (stereo unspecified),940 nM,840 nM,Vasorelaxant effect [6]: 2; Vasorelaxant effect [7]: 69; Vasorelaxant effect [8]: 5; Vasorelaxant effect [9]: 2; Vasorelaxant effect [10]: 2; Vasorelaxant effect [11]: 5; Vasorelaxant effect [12]: 2; Vasorelaxant effect [13]: 38
> 1000,CCO/C(O)=C1\C(C[S+]([O-])c2ccncc2)=NC(C)=C(C#N)C1c1ccccn1 (stereo unspecified),,,EC25 [4]: inactive; EC25 [5]: inactive
> 1000,CCO/C(O)=C1\C(CS(=O)(=O)c2ccccc2C)=NC(C)=C(C#N)C1c1ccccc1C(F)(F)F (stereo unspecified),470 nM,320 nM,
91,CCO/C(O)=C1\C(CS(=O)(=O)c2ccc(Cl)cc2)=NC(C)=C(C#N)C1c1ccccc1C(F)(F)F (stereo unspecified),550 nM,,EC25 [5]: inactive
580,C=CCO/C(O)=C1\C(CS(=O)(=O)c2ccccc2)=NC(C)=C(C#N)C1c1ccccc1C(F)(F)F (stereo unspecified),<100 nM,300 nM,
> 1000,CCO/C(O)=C1\C(CS(=O)(=O)c2ccncc2)=NC(C)=C(C#N)C1c1ccccn1 (stereo unspecified),,,EC25 [4]: inactive; EC25 [5]: inactive
> 500,CCO/C(O)=C1\C(CS(=O)(=O)c2ccccc2Cl)=NC(C)=C(C#N)C1c1ccccc1C(F)(F)F (stereo unspecified),350 nM,360 nM,
390,CC1=C(C#N)C(c2ccccc2C(F)(F)F)/C(=C(\O)OC(C)C)C(CS(=O)(=O)c2ccccc2)=N1 (stereo unspecified),<100 nM,inactive,
> 1000,CCO/C(O)=C1\C(C[S+]([O-])c2ccccc2)=NC(C)=C(C#N)C1c1ccccc1Cl (stereo unspecified),540 nM,910 nM,
300,CCO/C(O)=C1\C(CS(=O)(=O)c2ccccc2)=NC(C)=C(C#N)C1c1cccc([N+](=O)[O-])c1 (stereo unspecified),510 nM,520 nM,
> 1000,CCO/C(O)=C1\C(CS(=O)(=O)c2ccccc2F)=NC(C)=C(C#N)C1c1ccccc1C(F)(F)F (stereo unspecified),90 nM,390 nM,
1100,CCO/C(O)=C1\C(C[S+]([O-])c2ccncc2)=NC(C)=C(C#N)C1c1ccccc1C(F)(F)F (stereo unspecified),inactive,1200 nM,
120,CCO/C(O)=C1\C(CS(=O)(=O)c2ccccc2)=NC(C)=C(C#N)C1c1ccccc1C(F)(F)F (stereo unspecified),70 nM,110 nM,Vasorelaxant effect [6]: 4; Vasorelaxant effect [7]: 80; Vasorelaxant effect [8]: 24; Vasorelaxant effect [9]: 13; Vasorelaxant effect [10]: 7; Vasorelaxant effect [11]: 23; Vasorelaxant effect [12]: 5; Vasorelaxant effect [13]: 67

# The remaining lines, values behind:
SMILES,IC50 [3] [nM],EC25 [1],EC25 [2],also measured
CCOC(=O)C1=C(C[S+]([O-])c2ccccc2)N(CCN(CC)CC)C(C)=C(C#N)C1c1ccccc1C(F)(F)F (stereo unspecified),> 1000,500 nM,330 nM,
CCOC(=O)C1=C(C[S+]([O-])c2ccccc2)NC(C)=C(C#N)C1c1cccc([N+](=O)[O-])c1 (stereo in doubt; 32b) [listing 1 of 2 here],> 1000,,3000 nM,
CC1=C(C#N)C(c2ccccc2C(F)(F)F)/C(=C(\O)OCCN(C)Cc2ccccc2)C(C[S+]([O-])c2ccccc2)=N1 (stereo unspecified),> 1000,420 nM,120 nM,
CC1=C(C#N)C(c2ccccc2C(F)(F)F)/C(=C(\O)OCCN2CCCCC2)C(C[S+]([O-])c2ccccc2)=N1 (stereo unspecified),> 1000,,,EC25 [4]: inactive; EC25 [5]: inactive
CCO/C(O)=C1\C(C[S+]([O-])c2ccccc2C)=NC(C)=C(C#N)C1c1ccccc1C(F)(F)F (stereo unspecified),> 1000,800 nM,130 nM,
CC1=C(C#N)C(c2ccccc2C(F)(F)F)/C(=C(\O)OC(C)C)C(C[S+]([O-])c2ccccc2)=N1 (stereo unspecified),500,240 nM,,EC25 [5]: inactive
CCOC(=O)C1=C(C[S+]([O-])c2ccccc2)NC(C)=C(C#N)C1c1cccc([N+](=O)[O-])c1 (stereo in doubt; 32b) [listing 2 of 2 here],,,,EC25 [4]: inactive
CCOC(=O)C1=C(C[S+]([O-])c2ccccc2)NC(C)=C(C#N)C1c1cccc([N+](=O)[O-])c1 (stereo in doubt; 32a) [listing 1 of 2 here],,,,EC25 [4]: inactive
CCOC(=O)C1=C(C[S+]([O-])c2ccccc2)NC(C)=C(C#N)C1c1ccccc1C(F)(F)F (stereo in doubt; 29b),2800,1300 nM,170 nM,
CCOC(=O)C1=C(C[S+]([O-])c2ccccc2)NC(C)=C(C#N)C1c1ccccc1C(F)(F)F (stereo in doubt; 29a) [listing 1 of 2 here],1600,,120 nM,
CCOC(=O)C1=C(C[S+]([O-])c2ccccc2)NC(C)=C(C#N)C1c1ccccc1C(F)(F)F (stereo in doubt; 29a) [listing 2 of 2 here],,,,EC25 [4]: inactive
CC1=C(C#N)C(c2ccccc2C(F)(F)F)/C(=C(\O)OC(C)C)C(CSc2ccccc2)=N1 (stereo unspecified),250,,,Vasorelaxant effect [6]: 0; Vasorelaxant effect [7]: 74; Vasorelaxant effect [8]: 2; Vasorelaxant effect [9]: 8; Vasorelaxant effect [10]: -2; Vasorelaxant effect [11]: 9; Vasorelaxant effect [12]: -1; Vasorelaxant effect [13]: 30
CCO/C(O)=C1\C(C[S+]([O-])c2ccccc2Cl)=NC(C)=C(C#N)C1c1ccccc1C(F)(F)F (stereo unspecified),> 1000,260 nM,200 nM,
CCO/C(O)=C1\C(C(C)S(=O)(=O)c2ccccc2)=NC2=C(C(=O)CCC2)C1c1ccccc1C(F)(F)F (stereo unspecified),,1400 nM,<100 nM,
CCO/C(O)=C1\C(C[S+]([O-])c2ccc(OC)cc2)=NC(C)=C(C#N)C1c1ccccc1C(F)(F)F (stereo unspecified),1200,300 nM,,EC25 [5]: inactive
CCOC(=O)C1=C(C[S+]([O-])c2ccccc2)NC(C)=C(C#N)C1c1cccc([N+](=O)[O-])c1 (stereo in doubt; 32a) [listing 2 of 2 here],> 1000,,2500 nM,
CCOC(=O)C1=C(CS(=O)(=O)c2ccccc2)N(C)C2=C(C(=O)CCC2)C1c1ccccc1C(F)(F)F (stereo unspecified),,180 nM,<100 nM,
CO/C(O)=C1\C(C[S+]([O-])c2ccccc2)=NC(C)=C(C#N)C1c1ccccc1C(F)(F)F (stereo unspecified),> 1000,1480 nM,260 nM,
CCO/C(O)=C1\C(CSc2ccc(NC(C)=O)cc2)=NC(C)=C(C#N)C1c1ccccc1C(F)(F)F (stereo unspecified),205,260 nM,inactive,
CCO/C(O)=C1\C(C[S+]([O-])c2ccccc2F)=NC(C)=C(C#N)C1c1ccccc1C(F)(F)F (stereo unspecified),> 1000,360 nM,930 nM,
